From article PMC3677025 (Pharmacological research : the official journal of the …, 2012)

Key:
EphA4 [1] = target: T1, EphA4 (Mus musculus, UniProt Q03137); assay: EphA4 AP binding to immobilized KYL peptide; conditions: for inhibition at 10 µM: read-out: (% Inhib.) EphA4 KYL; for (% Inhib.) EphA4 KYL: screen, compounds at 10 μM
Summary of the method: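 Biotinylated KYL peptide (biotin on the lysine of a C-terminal GSGSK linker) was captured on streptavidin-coated wells, with coating in borate buffer pH 8.7. Test compound (10 μM in 1% DMSO for screening; varied concentrations for confirmation) was added with ~0.35 nM mouse EphA4 ectodomain–AP from NIH3T3 supernatant in TBST. Bound AP was read at 405 nm with 1 mg/ml p-nitrophenylphosphate in SEAP buffer pH 9.8, minus AP-only background. Percent inhibition was taken relative to no-compound wells.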

EphA4 [2] = target: T1, EphA4; assay: ELISA, ephrin-A5 AP binding to immobilized EphA4 Fc
Summary of the method: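 Mouse EphA4 Fc was captured at 1 μg/ml on protein A wells. Ephrin-A5 AP (~0.01 nM for IC50) from HEK293 supernatant was added with test compound for 2 h in TBST and read with p-nitrophenylphosphate, minus Fc-only background. For reversibility, compound was incubated 2 h, washed 30 min, then ephrin-A5 AP added for 1 h. For mode of inhibition, ephrin-A5 AP was titrated per compound concentration and fitted one-site; Ki came from KD/Bmax versus inhibitor regression.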

EphB4 [3] = target: T2, EphB4 (Mus musculus, UniProt P54761); assay: ELISA, ephrin-B2 AP binding to immobilized EphB4 Fc; conditions: for IC50: read-out: IC50 ± SE EphB4 ephrin-B2
T2 sequence (P54761 16-539): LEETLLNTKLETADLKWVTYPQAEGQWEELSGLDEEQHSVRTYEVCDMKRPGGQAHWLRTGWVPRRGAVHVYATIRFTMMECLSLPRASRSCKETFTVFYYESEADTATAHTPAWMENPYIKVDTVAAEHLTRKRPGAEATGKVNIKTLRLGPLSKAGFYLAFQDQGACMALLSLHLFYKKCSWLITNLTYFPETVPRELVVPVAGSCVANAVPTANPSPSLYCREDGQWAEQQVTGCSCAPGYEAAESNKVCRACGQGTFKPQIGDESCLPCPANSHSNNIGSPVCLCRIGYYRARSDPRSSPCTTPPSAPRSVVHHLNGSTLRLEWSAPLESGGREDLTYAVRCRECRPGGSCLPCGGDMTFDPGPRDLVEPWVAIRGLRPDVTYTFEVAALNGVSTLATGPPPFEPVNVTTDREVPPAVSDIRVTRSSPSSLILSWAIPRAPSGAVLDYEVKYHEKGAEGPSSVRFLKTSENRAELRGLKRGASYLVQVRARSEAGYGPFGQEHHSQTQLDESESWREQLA

EphA2 [4] = target: EphA2 (Mus musculus, UniProt Q03145); assay: ELISA, ephrin-A5 AP binding to immobilized EphA2 Fc; conditions: read-out: IC50 ± SE EphA2 ephrin-A5
Chain of EphA2 (Mus musculus, UniProt Q03145) (Q03145 26-538): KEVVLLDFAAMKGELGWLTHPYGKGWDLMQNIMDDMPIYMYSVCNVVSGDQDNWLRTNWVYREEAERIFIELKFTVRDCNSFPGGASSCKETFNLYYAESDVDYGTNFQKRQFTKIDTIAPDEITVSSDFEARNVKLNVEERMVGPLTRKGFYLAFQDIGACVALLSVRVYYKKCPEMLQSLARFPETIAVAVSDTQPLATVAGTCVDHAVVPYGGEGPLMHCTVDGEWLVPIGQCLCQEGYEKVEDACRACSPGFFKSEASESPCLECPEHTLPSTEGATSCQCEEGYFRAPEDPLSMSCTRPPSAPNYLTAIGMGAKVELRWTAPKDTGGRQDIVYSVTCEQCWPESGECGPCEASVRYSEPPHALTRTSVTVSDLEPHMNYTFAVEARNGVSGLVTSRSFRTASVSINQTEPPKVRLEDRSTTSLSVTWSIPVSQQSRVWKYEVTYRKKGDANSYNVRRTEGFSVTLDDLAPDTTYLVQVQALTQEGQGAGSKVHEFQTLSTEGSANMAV

EphA2 [5] = target: EphA2 (Homo sapiens, UniProt P29317); assay: Ephrin-A1 Fc-induced EphA2 phosphorylation in HUVECs; assay type: cell-based; conditions: at 50 μM
Chain of EphA2 (Homo sapiens, UniProt P29317) (P29317 24-976): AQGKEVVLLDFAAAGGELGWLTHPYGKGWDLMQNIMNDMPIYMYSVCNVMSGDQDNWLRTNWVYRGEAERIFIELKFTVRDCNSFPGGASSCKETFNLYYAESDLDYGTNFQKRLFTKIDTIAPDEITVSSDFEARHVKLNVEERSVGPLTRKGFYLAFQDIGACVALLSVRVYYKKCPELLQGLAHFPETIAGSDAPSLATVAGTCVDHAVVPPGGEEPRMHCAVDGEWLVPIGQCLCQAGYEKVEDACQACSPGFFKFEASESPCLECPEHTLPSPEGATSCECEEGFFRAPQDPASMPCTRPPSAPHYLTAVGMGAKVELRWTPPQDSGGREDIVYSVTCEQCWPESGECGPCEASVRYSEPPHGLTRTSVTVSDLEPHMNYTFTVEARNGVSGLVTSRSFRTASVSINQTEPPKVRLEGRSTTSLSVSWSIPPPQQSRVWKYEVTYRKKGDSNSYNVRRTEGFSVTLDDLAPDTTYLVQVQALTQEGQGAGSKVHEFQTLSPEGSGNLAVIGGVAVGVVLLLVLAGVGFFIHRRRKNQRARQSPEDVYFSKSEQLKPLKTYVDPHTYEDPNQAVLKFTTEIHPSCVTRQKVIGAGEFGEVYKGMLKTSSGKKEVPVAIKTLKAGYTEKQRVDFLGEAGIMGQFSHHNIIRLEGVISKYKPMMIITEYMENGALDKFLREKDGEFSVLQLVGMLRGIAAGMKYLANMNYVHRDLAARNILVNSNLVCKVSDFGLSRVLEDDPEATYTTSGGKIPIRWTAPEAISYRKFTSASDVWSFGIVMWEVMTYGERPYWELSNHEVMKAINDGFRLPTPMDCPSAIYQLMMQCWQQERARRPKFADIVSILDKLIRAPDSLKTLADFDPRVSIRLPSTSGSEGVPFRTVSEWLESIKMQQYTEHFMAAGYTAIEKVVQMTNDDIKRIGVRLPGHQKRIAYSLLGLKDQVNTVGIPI
Summary of the method: (§1)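 HUVECs were serum-starved 1–2 h and preincubated 15 min with 50 μM test compound (DMSO ≤0.4% final). They were then stimulated 20 min with 0.25 μg/mL ephrin-A1 Fc plus 1.5 μg/mL ephrin-B2 Fc (preclustered with 3-fold anti-Fc), or Fc, with compound present. Lysates were made in modified RIPA with NaF and pervanadate. EphA2 (1 μg antibody) and EphB4 (20 μg antibody) immunoprecipitates were immunoblotted for phosphotyrosine; lysates were probed for receptors and β-actin.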

HUVECs = assay: Capillary-like tube formation assay, HUVECs on Matrigel; assay type: cell-based, human; conditions: at 10 μM, 18 hours
Summary of the method: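 HUVECs (2.3 × 10⁴) were seeded on Matrigel-precoated wells in complete HUVEC medium containing test compound or DMSO control and grown for 18 h. Polygons were counted from phase-contrast images, 2–4 pictures from each of 3–6 wells. Counts were compared with DMSO-only wells by one-way ANOVA with Dunnett's post-hoc test.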

EphB6 = assay: ELISA, ephrin-B2 AP binding to immobilized EphB6 Fc; conditions: at 100 μM
Summary of the method: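 Eph receptor Fc fusions were immobilized at 1 μg/ml in TBST on protein A-coated wells. Diluted ephrin AP fusion supernatant from transiently transfected HEK293 cells was added for 2 h with or without test compound; for IC50 it was at approximately 0.01 nM. Bound AP was read with p-nitrophenylphosphate, minus Fc-only background. IC50 came from a variable-slope log(inhibitor)–response fit, bottom constrained to 0.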

EphB4 [6] = target: T3, EphB4 (Homo sapiens, UniProt P54760); assay: Ephrin-B2 Fc-induced EphB4 phosphorylation in HUVECs; assay type: cell-based; conditions: at 50 μM
T3 sequence (P54760 16-987): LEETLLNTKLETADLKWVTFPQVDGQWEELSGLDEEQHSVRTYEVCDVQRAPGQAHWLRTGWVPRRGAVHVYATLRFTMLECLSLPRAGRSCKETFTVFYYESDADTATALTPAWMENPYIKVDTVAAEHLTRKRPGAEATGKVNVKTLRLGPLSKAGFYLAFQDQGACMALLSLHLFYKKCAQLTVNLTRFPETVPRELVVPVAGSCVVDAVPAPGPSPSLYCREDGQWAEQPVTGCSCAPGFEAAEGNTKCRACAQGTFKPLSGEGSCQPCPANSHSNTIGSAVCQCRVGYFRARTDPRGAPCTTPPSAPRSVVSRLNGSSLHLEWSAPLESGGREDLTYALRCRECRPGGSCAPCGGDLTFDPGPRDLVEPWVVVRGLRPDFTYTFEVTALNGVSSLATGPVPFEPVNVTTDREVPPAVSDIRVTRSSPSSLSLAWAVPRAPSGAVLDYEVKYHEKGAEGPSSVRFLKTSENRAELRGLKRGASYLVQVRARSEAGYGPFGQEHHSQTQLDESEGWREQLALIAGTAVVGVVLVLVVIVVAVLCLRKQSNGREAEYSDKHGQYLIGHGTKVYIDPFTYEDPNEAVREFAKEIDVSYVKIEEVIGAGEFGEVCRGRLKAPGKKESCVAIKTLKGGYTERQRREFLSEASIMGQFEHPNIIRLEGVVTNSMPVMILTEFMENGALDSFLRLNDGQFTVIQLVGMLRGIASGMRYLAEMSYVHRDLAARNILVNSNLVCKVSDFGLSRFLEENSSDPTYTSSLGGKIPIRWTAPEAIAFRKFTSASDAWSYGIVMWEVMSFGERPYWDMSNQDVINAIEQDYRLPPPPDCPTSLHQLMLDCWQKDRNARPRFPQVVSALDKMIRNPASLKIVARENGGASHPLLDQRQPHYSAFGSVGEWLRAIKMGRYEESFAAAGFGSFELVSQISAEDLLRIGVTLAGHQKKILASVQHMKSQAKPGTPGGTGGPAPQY
Summary of the method: as §1

Eph receptors = assay: ELISA, ephrin binding to panel of EphA and EphB receptors; conditions: at 100 μM
[7] = read-out: IC50 ± SE EphA4 ephrin-A5

T1 sequence (Q03137 20-547 limits assumed): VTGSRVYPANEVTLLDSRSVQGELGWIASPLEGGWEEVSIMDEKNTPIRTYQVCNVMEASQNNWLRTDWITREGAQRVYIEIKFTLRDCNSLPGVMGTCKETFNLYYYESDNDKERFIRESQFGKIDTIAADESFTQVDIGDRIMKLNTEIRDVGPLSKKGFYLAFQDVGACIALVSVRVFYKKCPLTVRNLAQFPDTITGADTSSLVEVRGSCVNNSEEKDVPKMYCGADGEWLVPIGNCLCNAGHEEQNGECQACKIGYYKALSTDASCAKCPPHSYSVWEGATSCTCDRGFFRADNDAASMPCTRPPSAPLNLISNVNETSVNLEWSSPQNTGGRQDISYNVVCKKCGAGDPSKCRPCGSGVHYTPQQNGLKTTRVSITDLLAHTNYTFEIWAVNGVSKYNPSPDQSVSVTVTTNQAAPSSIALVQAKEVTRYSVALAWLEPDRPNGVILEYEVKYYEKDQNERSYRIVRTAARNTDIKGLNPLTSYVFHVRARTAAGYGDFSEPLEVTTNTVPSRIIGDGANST

For `O=c1c(O)cc([C@H]2Oc3cc(O)cc(O)c3C[C@H]2O)cc2c([C@H]3Oc4cc(O)cc(O)c4C[C@H]3O)cc(O)c(O)c12` [theaflavin], the inhibition at 10 µM (EphA4 [1]) was under 40%.

With `O=C(O[C@@H]1Cc2c(O)cc(O)cc2O[C@@H]1c1cc(O)c(O)c(O)c1-c1c([C@H]2Oc3cc(O)cc(O)c3C[C@H]2OC(=O)c2cc(O)c(O)c(O)c2)cc(O)c(O)c1O)c1cc(O)c(O)c(O)c1` [2′,2‴-bisepigallocatechin digallate] the “(% Inhib.) EphA4 KYL” value (EphA4 [1]) was 76%.

`Oc1cc(O)c2c(c1)O[C@H](c1ccc(O)c(O)c1)[C@H](O)C2` [epicatechin] showed an IC50 (EphA4 [1]) of 190 ± 1.5 µM, an inhibition at 10 µM (EphA4 [1]) of under 40% and an IC50 (EphA4 [2]) of over 200 µM.

With `O=C(O)c1cc(O)c(=O)c2c(O)c(O)cc([C@H]3Oc4cc(O)cc(O)c4C[C@H]3O)c2c1` [epitheaflavic acid] the “(% Inhib.) EphA4 KYL” value (EphA4 [1]) was “less than 40%”.

Compound `O=C(O[C@@H]1Cc2c(O)cc(O)cc2O[C@@H]1c1cc(O)c(O)c(O)c1-c1c([C@H]2Oc3cc(O)cc(O)c3C[C@H]2O)cc(O)c(O)c1O)c1cc(O)c(O)c(O)c1` [2′,2′-bisepigallocatechin monogallate] has an inhibition at 10 µM (EphA4 [1]) of 80%.

For “theaflavin-3,3′-digallate [theaflavin-3,3′-digallate]”, the “(% Inhib.) EphA4 KYL” value (EphA4 [1]) was 65%.

With `O=C(O[C@@H]1Cc2c(O)cc(O)cc2O[C@@H]1c1ccc(O)c(O)c1)c1cc(O)c(O)c(O)c1` [epicatechin-3-monogallate, epicatechin-3-gallate] the IC50 (EphA4 [1]; read-out: IC50 ± SE EphA4 KYL) was 50 ± 6 µM, the “(% Inhib.) EphA4 KYL” value (EphA4 [1]) was under 40% and the IC50 (EphA4 [2]; [7]) was over 200 µM. The IC50 (EphB4 [3]) was over 200 µM and the IC50 (EphA2 [4]) was over 200 µM.

For epigallocatechin-3-gallate [EGCG], the IC50 (EphA4 [1]; read-out: IC50 ± SE EphA4 KYL) was 15 ± 1.8 µM, the “(% Inhib.) EphA4 KYL” value (EphA4 [1]) was under 40% and the “inhibition of ephrin-A5 binding to EphA4” value (EphA4 [2]; at 200 μM) was ~ 25%. The IC50 (EphA4 [2]; [7]) was over 200 µM, the “inhibition of ephrin binding to EphB4” value (EphB4 [3]; at 100 μM) was “not detectably inhibited” and the IC50 (EphB4 [3]) was over 200 µM. The “EphA2 phosphorylation in HUVECs” value (EphA2 [5]) was “does not strongly inhibit”, the IC50 (EphA2 [4]) was over 200 µM and the capillary-like tube formation (HUVECs) was “significantly inhibits”. The “inhibition of ephrin binding to EphB6” value (EphB6) was “not detectably inhibited”, the “EphB4 phosphorylation in HUVECs” value (EphB4 [6]) was “does not strongly inhibit” and the “inhibition of ephrin binding to many Eph receptors” value (Eph receptors) was 10–30%.

`Oc1cc(O)c2c(c1)O[C@H](c1cc(O)c(O)c(O)c1)[C@H](O)C2` [epigallotechin, epigallocatechin] was tested, and the IC50 (EphA4 [1]) was 44 ± 13 µM, the inhibition at 10 µM (EphA4 [1]) was under 40% and the IC50 (EphA4 [2]) was over 200 µM.

In the case of `O=C(O)c1cc(O)c(=O)c2c(O)c(O)cc([C@H]3Oc4cc(O)cc(O)c4C[C@@H]3O)c2c1` [theaflavic acid], the “(% Inhib.) EphA4 KYL” value (EphA4 [1]) is reported as “less than 40%”.
